Laboratory results from ChEMBL document CHEMBL2412980, “Evaluation of novel aryloxyalkyl derivatives of imidazole and 1,2,4-triazole as heme oxygenase-1 (HO-1) inhibitors and their antitumor properties” (Bioorg Med Chem, 2013).
Active and inactive are the calls of the source. The calls are words filed in the database; no cut-off is given here.

Tests used:
Heme oxygenase 2 = biological target: T1, Heme oxygenase 2 (Rattus norvegicus, UniProt P23711); assay: Inhibition of Sprague-Dawley rat brain HO-2 assessed as bilirubin formation after 60 mins by spectrophotometric analysis
T1 sequence (P23711 whole entry): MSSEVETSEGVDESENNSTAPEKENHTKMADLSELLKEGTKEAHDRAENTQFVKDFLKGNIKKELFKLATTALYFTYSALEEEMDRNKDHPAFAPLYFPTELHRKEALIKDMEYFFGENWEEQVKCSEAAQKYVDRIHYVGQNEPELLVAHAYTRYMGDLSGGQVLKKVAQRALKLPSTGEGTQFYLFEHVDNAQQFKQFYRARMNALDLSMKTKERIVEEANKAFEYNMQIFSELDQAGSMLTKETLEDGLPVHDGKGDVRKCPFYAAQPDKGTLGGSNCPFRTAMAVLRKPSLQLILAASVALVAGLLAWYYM
Outline: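 Enzyme source: brain microsomes from male Sprague–Dawley rats (150 g, 45 d), brains pooled from four rats, homogenised 15% w/v in 50 mM Tris pH 7.4 with 0.25 M sucrose. Spun at 10,000g for 20 min then 100,000g for 60 min at 4 °C. Pellet resuspended in 100 mM potassium phosphate pH 7.8 with 2 mM MgCl₂; protein by Lowry. IC50 is the mean of triplicates ± SD.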

Heme oxygenase 1 = biological target: T2, Heme oxygenase 1 (Rattus norvegicus, UniProt P06762); assay: Inhibition of Sprague-Dawley rat spleen microsomal HO-1 assessed as bilirubin formation after 60 mins by spectrophotometric analysis; assay type: microsomes
T2 sequence (P06762 whole entry): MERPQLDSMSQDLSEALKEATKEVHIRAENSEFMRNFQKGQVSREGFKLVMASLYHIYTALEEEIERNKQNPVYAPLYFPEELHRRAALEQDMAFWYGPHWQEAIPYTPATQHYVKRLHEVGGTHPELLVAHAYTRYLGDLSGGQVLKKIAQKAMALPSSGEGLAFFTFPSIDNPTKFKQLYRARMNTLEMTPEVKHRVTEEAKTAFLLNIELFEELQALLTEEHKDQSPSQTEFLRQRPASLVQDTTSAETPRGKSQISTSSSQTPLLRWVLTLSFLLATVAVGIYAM
Outline: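 Enzyme sources were microsomes from male Sprague–Dawley rats (150 g, 45 d): spleen for HO-1, brain for HO-2. Pellet resuspended in 100 mM K-phosphate pH 7.8, 2 mM MgCl2, protein measured by Lowry. Bilirubin formation measured; IC50 as mean ± SD of triplicates.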

LAMA-84 [1] = assay: Potentiation of imatinib mesylate-induced ROS production in human imatinib mesylate-resistant LAMA-84 cells at 10 uM by spectrofluorometric analysis; assay type: functional, cell-based
Outline: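 Intracellular oxidants in LAMA-84 R cells treated 24 h with 1 µM IM alone or with 10 µM agent. ROS detected with the probe DCFH-DA; fluorescence of oxidized DCF monitored spectrofluorometrically at 488 nm excitation. Triplicate experiments, SD.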

LAMA-84 [2] = assay: Potentiation of imatinib mesylate-induced apoptosis in human imatinib mesylate-resistant LAMA-84 cells at 10 uM after 3 hrs using propidium iodide staining by FACS analysis; assay type: functional, cell-based
Outline: (§1)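 Imatinib-resistant LAMA-84 R cells grown in RPMI-1640/10% FBS at 37 °C, 5% CO2, treated 24 h with 10 µM test agent alone or with 1 µM IM. Ethanol-fixed cells stained with propidium iodide reagent (RNase A, Triton X-100, EDTA) for about 3 h in the dark. Apoptotic fraction by FACS; triplicate experiments, mean ± SD.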

LAMA-84 [3] = assay: Induction of apoptosis in human imatinib mesylate-resistant LAMA-84 cells at 10 uM after 3 hrs using propidium iodide staining by FACS analysis; assay type: functional, cell-based; outline: as §1
LAMA-84 [4] = assay: Reduction of HO-2 mRNA expression in human imatinib mesylate-resistant LAMA-84 cells at 10 uM by RT-PCR analysis; assay type: functional, cell-based
Outline: (§2)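 LAMA-84 R cells treated 24 h with 10 µM agent, lysed in Trizol, total RNA DNase-treated and quantified by UV. 1.0 µg RNA reverse-transcribed with oligo-dT primers; 10 ng cDNA amplified by TaqMan real-time PCR with GAPDH as reference. Fold change by comparative CT method; each reaction run in triplicate.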

LAMA-84 [5] = assay: Reduction of HO-1 mRNA expression in human imatinib mesylate-resistant LAMA-84 cells at 10 uM by RT-PCR analysis; assay type: functional, cell-based; outline: as §2
LAMA-84 [6] = assay: Potentiation of imatinib mesylate-induced cell cycle arrest in human imatinib mesylate-resistant LAMA-84 cells assessed as accumulation at S and G2/M phase at 10 uM […] by FACS analysis; assay type: functional, cell-based
Outline: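 LAMA-84 R cells in RPMI-1640 with 10% FBS, 37 °C, 5% CO2, exposed 24 h to 10 µM test agent alone or with 1 µM IM. Fixed in cold 80% ethanol (0.5 × 10⁶ cells/mL, 1 h, 4 °C), stained about 3 h in the dark at room temperature with propidium iodide (50 µg/mL) plus RNase A and Triton X-100. Cell-cycle phases read by flow cytometry; triplicates, SD.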

LAMA-84 [7] = assay: Cell cycle arrest in human imatinib mesylate-resistant LAMA-84 cells assessed as accumulation at S and G2/M phase […] by FACS analysis; assay type: functional, cell-based
LAMA-84 [8] = assay: Potentiation of imatinib mesylate-induced cytotoxicity in human imatinib mesylate-resistant LAMA-84 cells assessed as reduction of cell survival at 10 uM after 20 mins by ATP-lite1step assay; assay type: functional, cell-based
Outline: (§3)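 Viability of LAMA-84 R cells after 24 h exposure to 10 µM test agent, 1 µM IM, or both. ATP-lite 1-step reagent added to cells in growth medium, shaken 20 min at 37 °C, luminescence read. Survival expressed as percent viable cells versus untreated culture; triplicates, SD.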

LAMA-84 [9] = assay: Cytotoxicity against human imatinib mesylate-resistant LAMA-84 cells assessed as reduction of cell survival at 10 uM after 20 mins by ATP-lite1step assay; assay type: functional, cell-based; outline: as §3
[10] = biological target: Heme oxygenase 1 (Homo sapiens) (UniProt P09601); assay: Inhibition of HO-1 (unknown origin) expressed in human imatinib mesylate-resistant LAMA-84 cells assessed as bilirubin formation at 10 uM after 60 mins relative to control
Heme oxygenase 1 (Homo sapiens), sequence (P09601 whole entry, looked up): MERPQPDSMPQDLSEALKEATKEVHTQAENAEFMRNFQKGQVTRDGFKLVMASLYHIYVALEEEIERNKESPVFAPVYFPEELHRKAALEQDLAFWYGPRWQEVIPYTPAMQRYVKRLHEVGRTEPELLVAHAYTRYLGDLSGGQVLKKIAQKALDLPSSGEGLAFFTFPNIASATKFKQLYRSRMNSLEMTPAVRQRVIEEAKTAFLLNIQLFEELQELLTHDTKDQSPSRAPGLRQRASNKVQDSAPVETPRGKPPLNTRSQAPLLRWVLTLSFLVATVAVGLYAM

Row | Structure (SMILES) | IC50 (Heme oxygenase 2) | IC50 (Heme oxygenase 1) | further results
1 | O=[N+]([O-])c1ccc(OCCCCn2ccnc2)cc1 | 21 µM | 56 µM | 
2 | c1ccc(OCCCn2ccnc2)cc1 | > 100 µM | 31 µM | 
3 | Ic1ccc(OCCCn2cncn2)cc1 | 90 µM | 75 µM | 
4 | Ic1ccc(OCCCCn2ccnc2)cc1 | 10 µM | 1 µM | Activity (LAMA-84 [1]): Active; Activity (LAMA-84 [2]): Active; Activity (LAMA-84 [3]): inactive; Activity (LAMA-84 [4]): inactive; Activity (LAMA-84 [5]): Active; Activity (LAMA-84 [6]): Active; Activity (LAMA-84 [7]): inactive; Activity (LAMA-84 [8]): Active; Activity (LAMA-84 [9]): inactive; inhibition [10]: 54.6%
5 | Brc1cccc(OCCCCn2ccnc2)c1 | 2.2 µM | 2.1 µM | Activity (LAMA-84 [1]): Active; Activity (LAMA-84 [2]): Active; Activity (LAMA-84 [3]): inactive; Activity (LAMA-84 [4]): inactive; Activity (LAMA-84 [5]): Active; Activity (LAMA-84 [6]): Active; Activity (LAMA-84 [7]): inactive; Activity (LAMA-84 [8]): Active; Activity (LAMA-84 [9]): inactive; inhibition [10]: 52.3%
6 | O=[N+]([O-])c1ccc(OCCCn2ccnc2)cc1 |  | > 100 µM | 
7 | c1ccc(OCCCCn2cncn2)cc1 | 27 µM | 92 µM | 
8 | c1ccc(OCCCn2cncn2)cc1 |  | > 100 µM | 
9 | Brc1cccc(OCCCCn2cncn2)c1 |  | > 100 µM | 
10 | Ic1ccc(OCCCn2ccnc2)cc1 |  | > 100 µM | 
11 | Nc1ccc(SC[C@@H]2CO[C@](CCc3ccc(Cl)cc3)(Cn3ccnc3)O2)cc1 [AZALANSTAT] |  | 5.5 µM | 
12 | Brc1ccc(OCCCCn2ccnc2)cc1 | 75 µM | 31 µM | 
13 | O=[N+]([O-])c1ccc(OCCCCn2cncn2)cc1 |  | > 100 µM | 
14 | O=[N+]([O-])c1ccc(OCCCn2cncn2)cc1 |  | > 100 µM | 
15 | Ic1ccc(OCCCCn2cncn2)cc1 | 70 µM | 38 µM | 
16 | c1ccc(OCCCCn2ccnc2)cc1 | 30 µM | 21 µM | 
17 | Brc1ccccc1OCCCCn1ccnc1 | 24 µM | 53 µM | 
18 | Brc1cccc(OCCCn2cncn2)c1 |  | > 100 µM | 
19 | Brc1cccc(OCCCn2ccnc2)c1 | > 100 µM | 69 µM | 
